In ChEMBL document CHEMBL3769325, “Exploration of 2-benzylbenzimidazole scaffold as novel inhibitor of NF-κB” (Bioorg Med Chem, 2016):
pIC50: −log10 of the molar value.

Tests used:
[1] = tested on: RAW264.7; experiment: Inhibition of LPS induced NF-kappa-B transcriptional activity in mouse RAW264.7 cells at 30 uM after 20 hrs by SEAP reporter assay; assay type: cell-based
Summary of the method: (§1)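 RAW 264.7 cells stably transfected with an NF-κB-driven SEAP reporter, stimulated with LPS. Culture supernatants were heated to 65 °C for 5 min, then reacted in the dark with 4-methylumbelliferyl phosphate (500). SEAP activity was read as RFU at ex 360/em 450 nm. Results are given as IC50 or as % inhibition at 30, from three independent experiments, each averaged from triplicates.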

[2] = Inhibition of LPS induced NF-kappa-B transcriptional activity in mouse RAW264.7 cells after 20 hrs by SEAP reporter assay; assay type: cell-based; conditions: RAW264.7, 20 h; summary of the method: as §1

| pIC50 [2] | Structure (SMILES) | inhibition [1] |
| --- | --- | --- |
| < 4.52 | COc1ccc(Cc2nc3cc(OC)ccc3[nH]2)cc1 | 61% |
| 5.30 | Clc1ccc(Cc2nc3cc(Cl)ccc3[nH]2)cc1 | 76% |
| < 4.52 | COc1ccc(Cc2nc3ccccc3o2)cc1 | 42% |
| 5.62 | Clc1ccc(Cc2nc3ccccc3[nH]2)cc1 | 85% |
| 5.05 | COc1ccc(Cc2nc3ccccc3s2)cc1 | 67% |
| 5.77 | COc1ccc(Cc2nc3ccccc3[nH]2)cc1 | 90% |
| < 4.52 | Clc1ccc2[nH]c(Cc3ccccc3)nc2c1 | 31% |
| < 4.52 | COc1ccc(Cc2nc3ccccc3[nH]2)cc1OC | 32% |
| < 4.52 | COc1ccc(CCc2nc3ccccc3[nH]2)cc1 | 50% |
| 5.00 | COc1ccc(Cc2nc3cc(Cl)ccc3[nH]2)cc1 | 66% |
| 4.74 | COc1ccc2[nH]c(Cc3ccccc3)nc2c1 | 45% |
| 5.22 | Oc1ccc(Cc2nc3ccccc3[nH]2)cc1 | 75% |
| 4.72 | Cc1ccc(Cc2nc3ccccc3[nH]2)cc1 | 60% |

Continued, molecule first:

| Structure (SMILES) | pIC50 [2] | inhibition [1] |
| --- | --- | --- |
| COc1ccc(-c2nc3ccccc3[nH]2)cc1 | < 4.52 | 22% |
| CS(=O)(=O)c1ccc(Cc2nc3ccccc3[nH]2)cc1 | 4.55 | 43% |
| c1ccc(Cc2nc3ccccc3[nH]2)cc1 [BENDAZOL] | 4.74 | 43% |
| c1ccc(Cc2nc3ccccc3o2)cc1 | < 4.52 | 33% |
| Oc1ccc(Cc2nc3ccccc3[nH]2)cc1O | 5.22 | 75% |
| c1ccc(-c2nc3ccccc3[nH]2)cc1 | < 4.52 | 22% |
| COc1ccccc1Cc1nc2ccccc2[nH]1 | 5.62 | 85% |
| Clc1ccccc1Cc1nc2ccccc2[nH]1 | < 4.52 | 33% |
| Clc1ccc(-c2nc3ccccc3[nH]2)cc1 | < 4.52 | 12% |
| FC(F)(F)c1ccc(Cc2nc3ccccc3[nH]2)cc1 | 4.79 | 55% |
| COc1cc(Cc2nc3ccccc3[nH]2)cc(OC)c1OC | < 4.52 | 32% |
| CC(C)CCOc1cccc(O)c1C(=O)/C=C/c1ccc(O)cc1 | 5.00 |  |
| Nc1ccc(Cc2nc3ccccc3[nH]2)cc1 | < 4.52 | 40% |
| Clc1ccc(Cc2nc3ccccc3[nH]2)cc1Cl | 4.82 | 63% |
| Clc1cccc(Cc2nc3ccccc3[nH]2)c1 | 5.00 | 66% |
| O=[N+]([O-])c1ccc(Cc2nc3ccccc3[nH]2)cc1 | 4.92 | 64% |
